Most compounds without a hit are left out; they make up all but 1.8% or so of the library.
CRFR2-BP antag – antagonists of CRF-BP/CRF-R2 complex, primary screen, cell-based, HEK293, calcium dye fluorescence, uHTS. hit rate 0.59% among 350,000. inhibition, % at 11.8 µM. CRF-induced calcium fluorescence;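 active = inhibition of the ligand-induced calcium signal above about 50% at the single tested concentration, limit read from the data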
UPR XBP1 act – activators of adaptive XBP1 UPR arm, primary screen, cell-based, CHO-XBP1 luciferase reporter, luminescence, uHTS | IRE1-XBP1 UPR activation; percent of tunicamycin response, DMSO as zero | activation, % at 20 µM | hit rate 0.33% among 330,000 | AID 463104, 2010;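 active = versus positive control, 20 µM dose yields 30% or more activation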
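Material: IRE1-XBP1 luciferase reporter CHO line / Quantity: one thousand reporter cells per well / Buffer or medium: F12 with 10% serum / Compound: 20 µM single concentration, DMSO 1% / Times: 6 h treatment, 37 °C / Detection: Steady-Glo luciferase glow luminescence, 10 min after reagent addition / Benchmarks: tunicamycin high, DMSO low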
CHOP UPR activ – activators of apoptotic CHOP UPR arm, primary screen, cell-based, CHO-CHOP luciferase reporter, luminescence, uHTS. UPR activation; percent of tunicamycin response over DMSO baseline. activation, % at 10 µM. hit rate 0.34% among 330,000;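 active = at 10 µM dose, activation of 40% or more, normalized to positive control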
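System: CHO-CHOP luciferase reporter cell line | Buffer or medium: F12 medium containing 10% fetal bovine serum | Doses: One dose, 10 µM in 0.5% DMSO | Times: 6 h compound exposure at 37 °C after overnight seeding | Signal: Luciferase luminescence | Read-out: % activation vs tunicamycin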
Jurkat NFkB inh – inhibitors of induced NF-kB luciferase reporter, primary screen, TCR NF-kB activation inhibitor project, cell-based, luminescence, uHTS | Jurkat, PMA/ionomycin-induced NF-kB luciferase reporter | inhibition, % at 4 µM | hit rate 0.53% among 330,000 | AID 435003, 2010; in the data active = inhibition above about 50%
697 NFkB inh – inhibitors of PMA/ionomycin-induced NF-kB reporter, 697 cells, primary screen, B-cell NF-kB inhibitor project, cell-based, luminescence, uHTS; AID 435022, 2010; 697 B-cell NF-kB luciferase reporter, 16 h; hit rate 0.33% among 330,000; inhibition, % at 4 µM; in the data active = inhibition above about 35%
Jurkat NFkB conf – PMA/ionomycin-induced NF-kB reporter inhibitors, Jurkat retest, confirmation, T-cell NF-kB inhibitor project, cell-based, luminescence, single concentration | Jurkat NF-kB luciferase, 16 h | inhibition, % at 4 µM | hit rate 27% among 2,700 | shares compounds with Jurkat NFkB inh;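 active = inhibition reaching about 45% at 4 µM in either replicate, limit read from the data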
697 NFkB conf – PMA/ionomycin-induced NF-kB reporter inhibitors, 697 retest, confirmation, B-cell NF-kB inhibitor project, cell-based, luminescence, single concentration; hit rate 35% among 2,000; 697 B-cell NF-kB luciferase, 16 h; inhibition, % at 4 µM; shares compounds with 697 NFkB inh; AID 449746, 2010; in the data active = inhibition mostly above about 28%, no sharp cut-off; inactive = mostly below about 22%
A number is an active result.

CCn1c(C)nc2cc(-c3nc4n(n3)Cc3ccccc3-4)ccc21 was read as CRFR2-BP antag inactive, UPR XBP1 act inactive, CHOP UPR activ inactive, Jurkat NFkB inh 91, 697 NFkB inh 70, Jurkat NFkB conf 91 and 697 NFkB conf 74.
Screening Cc1csc(NC(=O)c2ccc(C)c([N+](=O)[O-])c2)n1 returned CRFR2-BP antag inactive, UPR XBP1 act inactive, CHOP UPR activ inactive, Jurkat NFkB inh inactive, 697 NFkB inh inactive and 697 NFkB conf inactive.
Screening NC(=S)N=Nc1c(O)n(Cc2ccccc2)c2ccccc12 returned CRFR2-BP antag inactive, UPR XBP1 act inactive, CHOP UPR activ inactive, Jurkat NFkB inh inactive, 697 NFkB inh 45 and 697 NFkB conf 39.
`c1cc(-c2cc3cc(N4CCOCC4)ccc3o2)cs1` gave CRFR2-BP antag inactive, UPR XBP1 act inactive, CHOP UPR activ inactive, Jurkat NFkB inh inactive, 697 NFkB inh inactive, Jurkat NFkB conf inactive and 697 NFkB conf inactive.
`N#C/C(=C\c1ccc(N2CCOCC2)cc1)c1ccccc1` gave CRFR2-BP antag inactive, UPR XBP1 act inactive, CHOP UPR activ inactive, Jurkat NFkB inh inactive, 697 NFkB inh inactive, Jurkat NFkB conf inactive and 697 NFkB conf inactive.
CC(Nc1ncnc2sccc12)c1ccccc1 (centres undefined) was read as CRFR2-BP antag inactive, UPR XBP1 act inactive, CHOP UPR activ inactive, Jurkat NFkB inh 61, 697 NFkB inh 43, Jurkat NFkB conf 62 and 697 NFkB conf 60.
For Cc1c(C)n(CCCN(C)C)c2ncnc(NCc3ccccc3)c12 the results were CRFR2-BP antag inactive, UPR XBP1 act inactive, CHOP UPR activ inactive, Jurkat NFkB inh inactive and 697 NFkB inh inactive.
For Cc1cccc(CCNC(=O)c2cc(S(=O)(=O)N3CCCCC3)c[nH]2)c1 the results were CRFR2-BP antag inactive, UPR XBP1 act inactive, CHOP UPR activ inactive, Jurkat NFkB inh inactive and 697 NFkB inh inactive.
CC(=O)Nc1cccc(-c2csc(Nc3ccc(C)cn3)n2)c1 was read as CRFR2-BP antag inactive, UPR XBP1 act inactive, CHOP UPR activ inactive, Jurkat NFkB inh inactive, 697 NFkB inh inactive, Jurkat NFkB conf inactive and 697 NFkB conf inactive.
CC12CCC3c4ccccc4CCC3(CO1)C2 (centres undefined) was read as CRFR2-BP antag inactive.
For CCC(=O)N(C)C[C@@H]1Oc2ncc(Br)cc2C(=O)N([C@H](C)CO)C[C@H]1C the results were CRFR2-BP antag inactive.
Cc1cnc(NC(=O)Nc2ccc(Cl)cc2)s1 was read as CRFR2-BP antag inactive, UPR XBP1 act inactive, CHOP UPR activ inactive, Jurkat NFkB inh 81, 697 NFkB inh 65, Jurkat NFkB conf inactive and 697 NFkB conf 49.
Screening COc1ccccc1C(=O)Nc1nc2ccccc2[nH]1 returned CRFR2-BP antag inactive, UPR XBP1 act inactive, CHOP UPR activ inactive, Jurkat NFkB inh 91, 697 NFkB inh 69, Jurkat NFkB conf 93 and 697 NFkB conf 67.
Screening CCOc1ccc(-c2nc(CSCC(=O)NCc3ccco3)c(C)o2)cc1 returned CRFR2-BP antag inactive, UPR XBP1 act inactive, CHOP UPR activ inactive, Jurkat NFkB inh inactive, 697 NFkB inh 99 and 697 NFkB conf 99.
`Cc1cccc(C(=O)Nc2ccc3ccccc3c2)c1` gave CRFR2-BP antag inactive, UPR XBP1 act inactive, CHOP UPR activ inactive, Jurkat NFkB inh inactive, 697 NFkB inh inactive, Jurkat NFkB conf inactive and 697 NFkB conf inactive.
For Fc1ccc(-c2csc(Nc3ccccn3)n2)c(F)c1 the results were CRFR2-BP antag inactive, UPR XBP1 act inactive, CHOP UPR activ inactive, Jurkat NFkB inh inactive, 697 NFkB inh inactive, Jurkat NFkB conf inactive and 697 NFkB conf inactive.

Compound activity as filed in PubChem BioAssay.
